Reference: PMC6753935 (Journal of Clinical and Translational Science, 2019)

Test system: human platelets in platelet-rich plasma (PRP)
Assay: In vitro platelet aggregation in PRP of healthy human volunteers
Format: cell-based
Details: aspirin 0.83 mM, arachidonic acid 1.5 mM, citrated PRP
Method in brief: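 Healthy donors' venous blood was anticoagulated with citrate (0.38% final), PPACK (0.1 or 0.3 mM final) or heparin (15.8 USP U/ml). PRP was spun at 650 × g for 4 min at room temperature. Aspirin 0.83 mM final for 10 min, then test compound (0.01–3 µM final) for 20 min. Aggregation induced by arachidonic acid 1.5 mM or ADP 5 µM. IC50 from initial-slope inhibition by Hill-equation fit.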

CC(=O)Oc1ccccc1C(=O)O [Aspirin, acetyl salicylic acid, reference compound]
Effect on arachidonic-acid-induced platelet aggregation: eliminated
